This is an account of results in ChEMBL document CHEMBL3243977, “Synthesis and antiestrogenic activity of [3,4-dihydro-2-(4-methoxyphenyl)-1-naphthalenyl][4-[2-(1-pyrrolidinyl)ethoxy]-phenyl]methanone, methanesulfonic acid salt” (J Med Chem, 1979).

The test system of assay [1] is Rattus norvegicus. Briefly: Postcoital antifertility activity in rat assessed as viable/resorbing fetuses at 1 ug, po qd for 11 days. In kind it is functional, organism-based. The method in brief:
(§1)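 Female rats, 4–5 per group, given 11 daily oral or subcutaneous doses starting at the first evidence of breeding. They were killed on day 12 and checked for viable or resorbing fetuses. Results are given as animals pregnant out of animals treated.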

Assay [2] relates to Rattus norvegicus. The assay is described as follows: Postcoital antifertility activity in rat assessed as viable/resorbing fetuses at 1 ug, sc qd for 11 days. The assay is classed as functional, organism-based. An outline of the steps: as §1
Assay [3] concerns Rattus norvegicus. The assay is described as follows: Uterotropic activity in ovariectomized rat assessed as increase of uterine weight at 1 ug, sc qd for 7 days. The settings on record: in the assay text read “1 mg” for “1 ug”. The assay is classed as functional, Uterus. The method in brief:
(§2)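 Ovariectomized adult rats, five per group, treated daily for 7 days, orally or subcutaneously, with the agent in 0.1 mL corn oil. The value is the mean uterine weight in mg of the treated group minus that of the control group (eight animals). Significance was tested by Student's t test (p < 0.05).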

Assay [4] deals with Mus musculus. Briefly: Antiestrogenic activity in immature Cox mouse assessed as reduction of uterine wet weight at 100 ug, sc qd for 3 days in presence of 0.3 ug of estrone. The assay is classed as functional. An outline of the steps:
(§3)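 Immature mice, ten per group, given the agent daily for 3 days by subcutaneous injection or by mouth. The agent went with estrone given subcutaneously (0.3 µg total dose in the table). Subcutaneous doses were in 0.1 mL corn oil, and doses are stated as total dose. Uterine wet weight was taken on day 4 and compared with estrone alone. Reported as mean difference in mg (SE) and % inhibition.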

In assay [5] the test system is Mus musculus. The assay is described as follows: Antiestrogenic activity in immature Cox mouse assessed as reduction of uterine wet weight at 100 ug, po qd for 3 days in presence of 0.3 ug of estrone. The assay is classed as functional. The method in brief:
as §3

Assay [6] has as its system Mus musculus. Briefly: Antiestrogenic activity in immature Cox mouse assessed as reduction of uterine wet weight at 30 ug, sc qd for 3 days. In kind it is functional.
Assay [7] relates to Mus musculus. The assay is described as follows: Antiestrogenic activity in immature Cox mouse assessed as reduction of uterine wet weight at 30 ug, po qd for 3 days in presence of 0.3 ug of estrone. The assay is classed as functional. The method in brief:
as §3

Assay [8] concerns Rattus norvegicus. Briefly: Postcoital antifertility activity in rat assessed as viable/resorbing fetuses at 5 ug, sc qd for 11 days. In kind it is functional, organism-based. An outline of the steps: as §1
In assay [9] the test system is Rattus norvegicus. Briefly: Postcoital antifertility activity in rat assessed as viable/resorbing fetuses at 0.5 ug, sc qd for 11 days. The assay is classed as functional, organism-based. The method in brief:
as §1

Assay [10] deals with Mus musculus. The assay is described as follows: Antiestrogenic activity in immature Cox mouse assessed as reduction of uterine wet weight at 30 ug, sc qd for 3 days in presence of 0.3 ug of estrone. The assay is classed as functional. The method in brief: as §3
The subject of assay [11] is Mus musculus. Briefly: Antiestrogenic activity in immature Cox mouse assessed as reduction of uterine wet weight at 1 ug, sc qd for 3 days in presence of 0.3 ug of estrone. In kind it is functional. The method in brief:
as §3

Assay [12] deals with Mus musculus. The assay is described as follows: Antiestrogenic activity in immature Cox mouse assessed as reduction of uterine wet weight at 1 ug, sc qd for 3 days. In kind it is functional.
Assay [13] deals with Rattus norvegicus. Briefly: Uterotropic activity in ovariectomized rat assessed as increase of uterine weight at 1 ug, po qd for 7 days. The assay is classed as functional, Uterus. The settings on record: in the assay text read “1 mg” for “1 ug”. An outline of the steps:
as §2

For assay [14], the system named is Mus musculus. The assay is described as follows: Antiestrogenic activity in immature Cox mouse assessed as reduction of uterine wet weight at 10 ug, sc qd for 3 days. In kind it is functional.
In assay [15] the test system is Rattus norvegicus. Briefly: Uterotropic activity in ovariectomized rat assessed as increase of uterine weight at 0.1 ug, po qd for 7 days. The settings on record: in the assay text read “0.1 mg” for “0.1 ug”. In kind it is functional, Uterus. The method in brief:
as §2

For assay [16], the system named is Rattus norvegicus. The assay is described as follows: Postcoital antifertility activity in rat assessed as viable/resorbing fetuses at 5 ug, po qd for 11 days. In kind it is functional, organism-based. An outline of the steps: as §1
Assay [17] deals with Rattus norvegicus. The assay is described as follows: Uterotropic activity in ovariectomized rat assessed as increase of uterine weight at 0.5 ug, po qd for 7 days. The assay is classed as functional, Uterus. The following applies: in the assay text read “0.5 mg” for “0.5 ug”. The method in brief: as §2
Assay [18] relates to Rattus norvegicus. The assay is described as follows: Antiuterotropic activity in ovariectomized rat assessed as reduction of uterine weight at 5 ug, po qd for 7 days in presence of 17beta-estradiol (reference value: 268.7 +/- 10.3 mg). The assay is classed as functional.
The subject of assay [19] is Mus musculus. The assay is described as follows: Antiestrogenic activity in immature Cox mouse assessed as reduction of uterine wet weight at 300 ug, sc qd for 3 days. The assay is classed as functional.
For assay [20], the system named is Mus musculus. The assay is described as follows: Antiestrogenic activity in immature Cox mouse assessed as reduction of uterine wet weight at 3 ug, sc qd for 3 days. The assay is classed as functional.
Assay [21] concerns Mus musculus. The assay is described as follows: Antiestrogenic activity in immature Cox mouse assessed as reduction of uterine wet weight at 300 ug, po qd for 3 days in presence of 0.3 ug of estrone. The assay is classed as functional. An outline of the steps: as §3
For assay [22], the system named is Mus musculus. The assay is described as follows: Antiestrogenic activity in immature Cox mouse assessed as reduction of uterine wet weight at 10 ug, sc qd for 3 days in presence of 0.3 ug of estrone. The assay is classed as functional. The method in brief:
as §3

Assay [23] has as its system Rattus norvegicus. The assay is described as follows: Antiuterotropic activity in ovariectomized rat assessed as reduction of uterine weight at 3 ug, po qd for 7 days in presence of 17beta-estradiol (reference value: 268.7 +/- 10.3 mg). In kind it is functional.
The test system of assay [24] is Rattus norvegicus. The assay is described as follows: Postcoital antifertility activity in rat assessed as viable/resorbing fetuses at 0.5 ug, po qd for 11 days. In kind it is functional, organism-based. An outline of the steps:
as §1

The subject of assay [25] is Mus musculus. Briefly: Antiestrogenic activity in immature Cox mouse assessed as reduction of uterine wet weight at 100 ug, sc qd for 3 days. In kind it is functional.
The test system of assay [26] is Mus musculus. The assay is described as follows: Antiestrogenic activity in immature Cox mouse assessed as reduction of uterine wet weight at 3 ug, sc qd for 3 days in presence of 0.3 ug of estrone. The assay is classed as functional. An outline of the steps: as §3
The subject of assay [27] is Mus musculus. The assay is described as follows: Antiestrogenic activity in immature Cox mouse assessed as reduction of uterine wet weight at 300 ug, sc qd for 3 days in presence of 0.3 ug of estrone. The assay is classed as functional. The method in brief: as §3
Assay [28] relates to Rattus norvegicus. Briefly: Antiuterotropic activity in ovariectomized rat assessed as reduction of uterine weight at 10 ug, po qd for 7 days in presence of 17beta-estradiol (reference value: 268.7 +/- 10.3 mg). The assay is classed as functional.

Calls of active or inactive are those of the source. The rule behind the calls is not given here.

`COc1ccc(C(=O)C2=C(c3ccc(OC)cc3)CCc3ccccc32)cc1`: the result in the assay on Rattus norvegicus [1] and in the assay with Rattus norvegicus [2] (in the assay text read “at 1 mg” for “at 1 ug”) was inactive.

For the compound `COc1ccc(C2=C(C(=O)c3ccc(OCCN4CCCC4)cc3)c3ccccc3CC2)cc1.CS(=O)(=O)O` [TRIOXIFENE MESYLATE], the Activity came to 66.8 mg in the assay with Rattus norvegicus [3]; 21.2 mg in the assay with Mus musculus [6]; 8.6 mg in the assay with Mus musculus [12]; 58.7 mg in the assay on Rattus norvegicus [13]; 34 mg in the assay on Mus musculus [14]; 35 mg in the assay with Rattus norvegicus [15]. Moreover, the Activity in the assay on Rattus norvegicus [17] amounted to 54.9 mg; in the assay on Rattus norvegicus [18] it was 222.3 mg; with Mus musculus [19], 19.1 mg; in the assay with Mus musculus [20] it was 28.8 mg; in the assay with Rattus norvegicus [23], 231.7 mg; in the assay on Mus musculus [25] it was 24.2 mg. Further, in the assay on Rattus norvegicus [28], the Activity stood at 200.9 mg. Moreover, the “inhibition (INH)” value is reported as 53.5% in the assay on Mus musculus [4]; 49.2% in the assay with Mus musculus [5]; 31.1% in the assay on Mus musculus [7]; 25.9% with Mus musculus [10]; 0% in the assay on Mus musculus [11]; 52.3% in the assay with Mus musculus [21]. Further, the “inhibition (INH)” value in the assay with Mus musculus [22] is listed as 22.8%; in the assay on Mus musculus [26] it was 12.7%; in the assay with Mus musculus [27] it was 44.1%. For the same compound, the outcome with Rattus norvegicus [8], in the assay with Rattus norvegicus [1], in the assay with Rattus norvegicus [16] and in the assay with Rattus norvegicus [2] was Active. In addition, the result in the assay with Rattus norvegicus [9] and in the assay on Rattus norvegicus [24] was inactive.

Regarding `COc1ccc(C(=O)C2C(c3ccc(OC)cc3)=CCc3ccccc32)cc1` (configuration not stated), the result in the assay on Rattus norvegicus [1] and in the assay on Rattus norvegicus [2] was inactive.
